Sampled rows, rich in hits. Any-hit rate of the full collection: about 2.1%.
Cardio protect: cardioprotection against H2O2-induced cell death, primary screen, uHTS, H9c2 cells, ATPLite luminescence; AID 588492, 2011; H9c2 cardiomyocytes, H2O2 injury protection, 2 h; protection from H2O2 cell death, % at 20 µM; 360,000 compounds, 0.63% hits;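 active = compounds giving at least 50% protection of heart cells from peroxide-induced death in the single-dose screen, raw or plate-pattern-corrected value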;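 note: 0% = DMSO wells with peroxide and 100% = DMSO wells without peroxide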
aDG glyco up: activators of alpha-DG glycosylation, primary screen, uHTS, Pro5-aDG cells, AlphaScreen. activation, % at 10 µM. alpha-DG glycosylation AlphaScreen (IIH6); 0% Pro5, 100% B10-LARGE cell signal. 360,000 compounds, 0.22% hits;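 active = activation of at least 8% versus controls, or a plate z-score of at least 8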;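 note: Pro5 are CHO cells carrying HIG-tagged alpha-DG that lacks glycosylation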
PfG6PD inh: PfG6PD enzyme inhibitors, primary screen, biochemical, fluorescence intensity, uHTS | glucose-6-phosphate dehydrogenase-6-phosphogluconolactonase (Plasmodium falciparum 3D7) | PfGluPho enzyme, NADPH resazurin-diaphorase fluorescence | inhibition, % at 20 µM | 350,000 compounds, 0.78% hits | AID 504690, 2011;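 active = inhibition reaching at least a set limit at 20 µM in the primary screen, cut at about 59% in these data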;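 note: 0% = DMSO wells with substrate and 100% = DMSO wells lacking glucose-6-phosphate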
HKDC1 inh: HKDC1 hexokinase inhibitors, primary screen, biochemical, fluorescence, uHTS. Q2TB90. recombinant HKDC1, G6PDH/diaphorase resazurin coupled fluorescence. inhibition, % at 20 µM. 340,000 compounds, 0.16% hits;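 active = inhibition above about 35% when tested at 20 µM, limit read from the data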;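 note: plate controls were DMSO wells with enzyme for no effect and DMSO wells lacking enzyme for full effect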
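Test system: Recombinant HKDC1 (HK5) hexokinase enzyme, produced in-house | Input: HKDC1 at 5 µg/mL | Buffer or medium: Tris pH 8.0 buffer with MgCl2, Tween-20, BSA, BME | Schedule: 90 min reaction incubation at room temperature, dark | Technique: Resazurin-to-resorufin fluorescence via G6PDH and diaphorase coupling, 525/613 nm | Controls: DMSO wells with and without enzyme mix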
UCH37 DUB inh: inhibitors of human UCH37 deubiquitinase, primary screen, biochemical, Ub-AMC cleavage, fluorescence | 330,000 compounds, 0.33% hits | inhibition, % (test concentration not listed) | Ubiquitin carboxyl-terminal hydrolase isozyme L5 (Homo sapiens), Q9Y5K5 | purified proteasome/UCH37;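 active = mean inhibition over replicate wells above about 20%, limit read from the data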;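 note: 0% = compound-free wells with enzyme and 100% = wells lacking proteasome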
Target sequence (Q9Y5K5 whole entry, looked up): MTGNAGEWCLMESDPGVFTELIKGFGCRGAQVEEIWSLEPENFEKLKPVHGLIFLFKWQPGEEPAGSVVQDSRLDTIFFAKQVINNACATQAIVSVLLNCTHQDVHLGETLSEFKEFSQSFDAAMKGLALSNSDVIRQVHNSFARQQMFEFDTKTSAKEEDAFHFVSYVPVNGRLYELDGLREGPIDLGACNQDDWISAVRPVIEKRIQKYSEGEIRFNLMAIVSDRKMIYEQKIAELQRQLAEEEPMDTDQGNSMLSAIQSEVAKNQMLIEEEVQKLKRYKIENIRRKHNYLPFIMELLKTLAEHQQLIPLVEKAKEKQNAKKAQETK
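Material: Human UCH37 enzyme supplied as purified proteasome complex | Schedule: 30 min compound-proteasome preincubation then 25 min substrate reaction, room temperature | Detection: AMC fluorescence from Ub-AMC cleavage, excitation 355 nm, emission 460 nm | Benchmarks: Wells without proteasome as full block, compound-free enzyme plus substrate as uninhibited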
B2AR ag: beta2AR agonists driving receptor internalization, primary screen, cell-based, FAP fluorogen, flow cytometry; Beta-2 adrenergic receptor (Homo sapiens), P07550; Am2.2-beta2AR cells; response, % (test concentration not listed); 340,000 compounds, 0.43% hits;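 active = response above a set limit, near 3 SD of response in nonfluorescent compounds, cut at about 42% in these data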
Target sequence (P07550 whole entry, looked up): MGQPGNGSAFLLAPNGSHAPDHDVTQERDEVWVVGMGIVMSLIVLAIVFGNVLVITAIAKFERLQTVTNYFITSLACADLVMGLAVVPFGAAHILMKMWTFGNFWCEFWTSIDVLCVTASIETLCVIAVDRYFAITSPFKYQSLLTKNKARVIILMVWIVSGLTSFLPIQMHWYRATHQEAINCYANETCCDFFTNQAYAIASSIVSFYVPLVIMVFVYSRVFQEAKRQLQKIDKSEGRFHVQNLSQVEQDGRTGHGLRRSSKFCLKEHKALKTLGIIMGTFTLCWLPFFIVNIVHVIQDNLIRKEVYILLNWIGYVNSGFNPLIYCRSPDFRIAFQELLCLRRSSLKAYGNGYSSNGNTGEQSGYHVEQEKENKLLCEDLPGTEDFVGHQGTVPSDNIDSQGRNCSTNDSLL
An asterisk follows results filed as active; nt = no result given.

SMILES | Cardio protect | aDG glyco up | PfG6PD inh | HKDC1 inh | UCH37 DUB inh | B2AR ag
COP(=O)(OC)C(C=O)=NNc1ccc([N+](=O)[O-])cc1 | nt | nt | nt | nt | 20.2* | nt
CCCC(=NO)c1c[nH]c2ccccc12 | nt | nt | nt | nt | -5.1 | nt
CCOc1ccc(-n2c(-c3cccs3)nc3ccccc3c2=O)cc1 | -0.3 | 0.2 | 12.7 | -1.6 | -14.6 | -13.9
C=CCN1C(=O)NC(=O)/C(=C\c2ccc(-c3ccccc3[N+](=O)[O-])o2)C1=O | 3.3 | 0.2 | 51.8 | 1.2 | 8.9 | 5.5
CC(=O)C1C2c3ccccc3OC1(C)N=c1sc(=Cc3cnn(C)c3)c(=O)n12 (configuration not stated) | nt | nt | nt | nt | 2.2 | nt
C=C1[C@@H](O)[C@]23C[C@@H]1[C@@H](O)C[C@H]2[C@@]12C4[C@@H]3C[C@@H]1[C@@](C)(CC[C@@H]2O)CN4CC | nt | nt | nt | nt | 3.4 | nt
CCCCn1nnnc1C(CCc1ccccc1)N1CCC(n2c(=O)[nH]c3ccccc32)CC1 (configuration not stated) | 30.7 | -0.3 | nt | nt | nt | nt
C#C[C@@]1(O)CCC2C3CCC4=CC(=NOCC(=O)NC(C(=O)O)C(C)O)CC[C@]4(C)C3CC[C@@]21C (some centres not stated) | nt | nt | nt | nt | 4.1 | nt
CC(=O)OC(C)(C)/C=C/C(=O)[C@](C)(O)[C@H]1[C@H](O)C[C@@]2(C)[C@@H]3CC=C4[C@H](C[C@H](O)C(=O)C4(C)C)[C@]3(C)C(=O)C[C@]12C | 3.4 | 2.7 | -9.6 | 0.3 | nt | 68.0*
COc1ccc2cc(C(=O)C3CCCN(C4CCOCC4)C3)ccc2c1 (configuration not stated) | 16.0 | -0.1 | -1.7 | 1.2 | -499.9 | -4.0
CC(=NNP(=S)(c1ccccc1)c1ccccc1)c1ccc(O)cc1O | nt | nt | nt | nt | 5.0 | nt
COc1ccccc1OP(=O)(Nc1cccnc1)Oc1ccccc1OC | 60.0* | -0.4 | 4.0 | -6.4 | 0.6 | 9.4
NC(=N[N+](=O)[O-])N1CCN(C(=O)c2ccc(Cl)cc2)CC1 | nt | nt | nt | nt | 1.9 | nt
COc1ccc(CCN)cc1O | 14.8 | -0.4 | 4.1 | -4.4 | 2.5 | -7.3
CSc1nc(Cl)c(Br)c(N2CC2)n1 | 50.7* | -0.1 | -0.6 | -4.6 | 0.7 | -2.7
O=C1NC(=O)N(Cc2ccco2)C(=O)/C1=C/c1ccc(-c2cccc([N+](=O)[O-])c2)o1 | -22.0 | -0.2 | 90.1* | 36.9* | 7.6 | 34.0
CCCCCC(=NO)c1c(C)[nH]c2ccccc12 | nt | nt | nt | nt | 0.7 | nt
CC(=O)c1cn(Cc2ccccc2C#N)c2ccccc12 | -22.7 | 7.5* | -6.9 | 0.6 | -1.4 | -3.7
CC(=O)OC(C)(C)/C=C/C(=O)C(C)(O)C1[C@H](O)C[C@@]2(C)C3CC=C4C(CC[C@@H](O)C4(C)C)[C@]3(CO)C(=O)C[C@]12C (some centres not stated) | 8.3 | 0.4 | 16.6 | -5.1 | 3.0 | 51.7*
CCC(CC(c1ccccc1)c1c(O)c2ccccc2oc1=O)=NNC(N)=S (configuration not stated) | nt | nt | nt | nt | -2.1 | nt
O=C1NC(=S)N(c2ccccc2)C(=O)/C1=C/c1ccco1 | -4.3 | 0.1 | 18.7 | 67.6* | nt | 4.1
CCC(=O)Nc1ccc(Cl)c(Cl)c1 | -12.0 | -0.1 | -6.8 | -2.2 | nt | -4.0
CCC(c1nnnn1Cc1ccccc1)N1CCC(n2c(=O)[nH]c3ccccc32)CC1 (configuration not stated) | 51.1* | 1.7 | nt | nt | nt | nt
CCn1nc(-c2cccs2)nc2c(=O)n(C)c(=O)nc1-2 | -23.0 | 0.2 | 107.1* | -30.5 | 95.2* | 101.6*
COc1ccc(C(=O)OC2C[C@H]3CC[C@@H](C2)N3O)cc1OC (some centres not stated) | 4.9 | -0.2 | -0.7 | 1.9 | 1.0 | 62.1*
SMILES | Cardio protect | aDG glyco up | PfG6PD inh | HKDC1 inh | UCH37 DUB inh | B2AR ag
CCN(CC)c1ccc(/C=C/[N+](=O)[O-])cc1 | -12.6 | -0.1 | 3.9 | 9.6 | 3.4 | 62.9*
O=C(CCN1CC1)OCCOC(=O)CCN1CC1 | 4.7 | 0.0 | 11.7 | -7.3 | 2.0 | 55.1*
CCOC(=O)c1cccc(C2=C(CNC(C)=O)[C@H]3CC[C@@H](C2)N3Cc2ccccc2)c1 | -2.4 | -0.4 | -23.7 | nt | nt | nt
O=c1c2ccccc2nc(CSc2ncnc3nc[nH]c23)n1-c1ccc(Cl)c(Cl)c1 | 67.6* | -0.5 | 6.5 | -2.6 | 0.6 | 4.8
O=C1NC(=O)N(Cc2ccccc2)C(=O)/C1=C/C=C/c1ccco1 | -8.9 | -0.1 | 44.3 | 12.1 | 4.1 | 76.4*
COc1ccc(CCNC(=O)c2c(N)n(CCN3CCOCC3)c3nc4ccccc4nc23)cc1OC | 56.8* | 0.9 | 18.2 | 10.3 | -112.7 | 7.0
COc1cc(C=Nn2cnnc2)ccc1OC(=O)N(C)C | nt | nt | nt | nt | -2.3 | nt
NC(=N[N+](=O)[O-])N1CCN(C(=O)OC2CCCC2)CC1 | nt | nt | nt | nt | 1.0 | nt
CCOC(=O)c1cccc(C2=C(CNC(=O)c3cccnc3)[C@H]3CC[C@@H](C2)N3Cc2ccccc2)c1 | 55.2* | 0.1 | -4.8 | nt | nt | nt
C[C@H]1CCCC=CC2C[C@H](O)CC2[C@H](O)C=CC(=O)O1 (some centres not stated) | nt | nt | nt | nt | 0.4 | nt
COc1cccc(CC(=O)Nc2cc(S(=O)(=O)N3CCOCC3)ccc2N2CCN(C)CC2)c1 | 8.5 | -0.3 | -3.5 | -4.9 | 5.0 | 0.5
O=[N+]([O-])/C=C/c1c(Cl)cccc1Cl | -20.7 | -0.4 | 101.3* | 0.0 | nt | 26.9
COc1cc(/C=C(/C)[N+](=O)[O-])ccc1OCc1ccccc1Cl | -10.5 | -0.8 | 51.8 | 28.9 | nt | 48.0*
COC1=C(C)C(=O)C2=C(C1=O)C(CO)N1C(C#N)C3CC4C(C1C2N1CCOC41)N3C (configuration not stated) | -5.0 | 0.4 | 84.2* | 32.3 | nt | -1.1
CC1CCCC=CC2CC(O)CC2C(O)C=CC(=O)O1 (configuration not stated) | nt | nt | nt | nt | -1.0 | nt
COc1cc(C=C2C(=O)NC(=O)NC2=O)ccc1OCc1ccc([N+](=O)[O-])cc1 | -4.2 | 0.3 | 37.4 | 7.3 | -0.1 | -3.0
COc1ccc(CN2C(=O)NC(=O)/C(=C\c3ccco3)C2=O)cc1 | -0.6 | 0.2 | 26.8 | 10.3 | 2.6 | 26.2
Cc1c(N=Cc2c(O)n(CCc3ccccc3)c(=O)[nH]c2=O)c(=O)n(-c2ccccc2)n1C | 20.9 | 0.2 | 5.9 | -2.7 | 2.7 | 0.9
CC(=NO)c1ccc2ccc3ccccc3c2c1 | nt | nt | nt | nt | 3.3 | nt
CCOC(=O)c1cc(C(O)(C(=O)OC)C(F)(F)F)c(N=CN(C)C)o1 (configuration not stated) | nt | nt | nt | nt | 10.2 | nt

Screens: PubChem, several laboratories
